# From PubChem BioAssay
# Pf Dd2 inh: P. falciparum Dd2 growth inhibitors, primary screen, SYBR Green fluorescence, single dose replicates | activity change, % at 10 µM | 72 h; hits give low values | 94,000 tested, 2.3% active; in the data active means activity change below about -80%; inconclusive means no clear call, values can overlap the other calls
# IDH1 mut inh: inhibitors of IDH1 R132H reductase, primary screen, biochemical, plate reader, single point | diaphorase/resazurin fluorescence, 60 min | inhibition, % at 10 µM | 70,000 tested, 0.18% active; in the data active means inhibition above about 34%; inconclusive means no clear call, values can overlap the other calls; inactive means below about 11%;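 further: 0% = DMSO and 100% = no enzyme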
# T cruzi growth-1: T. cruzi intracellular proliferation inhibitors, primary screen, cell-based, beta-gal Tulahuen parasites, NIH3T3 host, luminescence | inhibition, % at 8.34 µM | T. cruzi beta-gal in NIH3T3, GalScreen luminescence, 90 h | AID 624255, 2012 | 77,000 tested, 5.9% active;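 active means mean inhibition above about 93%, with at least 55% of replicates each passing it, limit read from the data, passing the limit was not always enough; inconclusive means only one of those two conditions holds; inactive means neither condition holds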
# KDM4C inh: inhibitors of GASC-1 (KDM4C) histone demethylase, primary screen, biochemical, single concentration HTS; GST-KDM4C 2-372, H3K9me3 peptide, LANCE TR-FRET; Lysine-specific demethylase 4C (Homo sapiens), Q9H3R0; AID 720574, 2013; 96,000 tested, 0.15% active; inhibition, % at 12.5 µM;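 active means mean replicate inhibition above about 25%, with at least 55% of replicates also reaching it, limit read from the data, passing the limit was not always enough; inconclusive means only one of those two conditions met; inactive means neither condition met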
# Target sequence (Q9H3R0 2-372 limits assumed): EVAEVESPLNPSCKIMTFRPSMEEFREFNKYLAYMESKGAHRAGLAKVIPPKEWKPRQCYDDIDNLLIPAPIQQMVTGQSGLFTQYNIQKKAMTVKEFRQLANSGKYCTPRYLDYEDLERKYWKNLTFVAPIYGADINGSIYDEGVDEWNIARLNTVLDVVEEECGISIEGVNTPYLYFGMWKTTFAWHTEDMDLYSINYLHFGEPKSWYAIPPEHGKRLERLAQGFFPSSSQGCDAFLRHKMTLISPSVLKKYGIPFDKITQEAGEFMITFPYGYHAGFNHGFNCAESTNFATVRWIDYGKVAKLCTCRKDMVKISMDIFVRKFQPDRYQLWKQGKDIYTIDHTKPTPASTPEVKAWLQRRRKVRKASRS
#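 material = GST-tagged GASC-1 (JMJD2C) catalytic fragment, aa 2-372 | amount = enzyme final amount 10 nM | medium = HEPES buffer, pH 7.5, plus ascorbate | also added = H3K9me3 peptide substrate, Fe(II), 2-oxoglutarate | dosing = single dose | times = 30 min demethylation and 1 h detection at room temperature | detection = LANCE TR-FRET | read-out basis = Fall in 671/618 emission ratio as inhibition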
# T cruzi growth-2: T. cruzi intracellular proliferation inhibitors, confirmation, cell-based, NIH3T3 host, beta-gal parasite, luminescence, cherry-pick. shares compounds with T cruzi growth-1. T. cruzi beta-gal in NIH3T3, GalScreen luminescence, 90 h. inhibition, % at 8.35 µM. 5,600 tested, 72% active. AID 651739, 2012;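 active means mean replicate inhibition above about 95% and at least 55% of replicates individually reaching it, limit read from the data; inconclusive means only one of the two criteria is met; inactive means neither criterion is met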
# T cruzi growth-3: inhibitors of intracellular T. cruzi replication, confirmation, NIH3T3 host cells, beta-gal parasites, cherry-pick, set 2 | T. cruzi beta-gal in NIH3T3, GalScreen luminescence, 90 h | inhibition, % at 2.09 µM | 5,600 tested, 21% active | shares compounds with T cruzi growth-1 | AID 651740, 2012;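 active means mean inhibition above about 95%, with at least 55% of replicates also reaching it, limit read from the data; inconclusive means meets just one of the two conditions; inactive means meets neither condition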;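 further: plate controls were neutral control median for no effect and positive control median for full effect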
# 3T3 cytotox: cytotoxicity in mouse NIH/3T3 fibroblasts, confirmation, cytotoxicity control for T. cruzi proliferation inhibitor project, cell-based, cherry-pick, single point | AID 651742, 2012 | 5,600 tested, 14% active | NIH/3T3 viability, CellTiter-Glo ATP luminescence, 90 h | shares compounds with T cruzi growth-1 | cytotoxicity (signal decrease), % at 8.35 µM;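 active means mean signal decrease across replicates above about 35% based on untreated-well scatter, with enough replicates individually passing, limit read from the data; inconclusive means no rule stated though some were filed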;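 further: 0% = median of neutral control wells and 100% = median of positive control wells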
# NIH3T3 tox 2: NIH/3T3 fibroblast cytotoxicity, confirmation, cytotoxicity control, cell-based, cherry-pick, single point, set 2; shares compounds with T cruzi growth-1; NIH/3T3 viability, CellTiter-Glo ATP luminescence, 90 h; inhibition, % at 24.9 µM; 5,600 tested, 56% active;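 active means mean loss of cell viability signal at or above a set limit, and enough replicates individually reaching it; inconclusive means meets only the mean limit or only the replicate share; inactive means meets neither condition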;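 further: 0% = median of neutral control wells and 100% = median of positive control wells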
# Active calls of the source: *; ? = inconclusive; / = no result given. The list is not random: actives were taken first. Their share in the collection is about 5.8%.
SMILES,Pf Dd2 inh,IDH1 mut inh,T cruzi growth-1,KDM4C inh,T cruzi growth-2,T cruzi growth-3,3T3 cytotox,NIH3T3 tox 2
O=C(N/N=C/c1cn(S(=O)(=O)c2ccccc2)c2ccccc12)c1ccccn1,/,-0.2,/,/,/,/,/,/
OC[C@@H]1Nc2ccc(-c3ccccc3)cc2[C@H]2[C@@H]1CCN2Cc1ccc(F)cc1,-61.3,/,104.9*,0.1,103.6*,111.3*,11.7,102.6*
OC[C@@H]1[C@H](c2ccc(-c3cccnc3)cc2)[C@@H]2CN(CC3CC3)CCCCN12,-71.8,/,104.3*,0.0,66.6,16.6,0.5,-9.2
COc1ccc(S(=O)(=O)N(C)C[C@H]2OCCCC[C@H](C)Oc3ccc(NC(=O)Nc4ccccc4)cc3C(=O)N([C@@H](C)CO)C[C@@H]2C)cc1,-76.5,4.4,104.5*,7.4,109.8*,66.5,18.3,7.5
O=S(=O)(c1ccccc1)N1CCCCN2[C@H](C1)[C@@H](c1ccc(C#Cc3cccnc3)cc1)[C@@H]2CO,-0.6,/,?,3.5,?,46.4,0.5,23.8
C[C@H](CO)N1C[C@H](C)[C@@H](CN(C)Cc2ccc(C(=O)O)cc2)Oc2c(NC(=O)Nc3ccccc3)cccc2C1=O,-2.6,/,/,1.4,/,/,/,/
O=C(NCc1ccc(F)cc1)[C@H]1[C@H](CO)[C@H]2Cn3c(cccc3=O)[C@@H]1N2Cc1cccnc1,11.2,/,99.1*,-1.3,89.3,-13.3,-3.4,-11.0
N#Cc1ccc(-c2ccc3c(c2)[C@H]2[C@H](CCN2C(=O)Cc2ccccc2)[C@@H](CO)N3)cc1,-23.1,/,80.9,-3.6,/,/,/,/
COc1ccc(NC(=O)CS(=O)(=O)c2ccc3ccccc3c2)cc1,/,0.6,/,/,/,/,/,/
CC(C)CC#Cc1cnc2c(c1)C(=O)N([C@H](C)CO)C[C@H](C)[C@@H](CN(C)Cc1cccc(F)c1)O2,-45.9,-0.5,111.6*,-1.7,106.4*,74.2,6.9,106.9*
COCCNC(=O)C[C@H]1CC[C@H]2[C@@H](COC[C@H](O)CN2Cc2cccc(-c3ccncc3)c2)O1,-6.6,/,78.1,-1.5,/,/,/,/
CCCC#Cc1ccc([C@H]2[C@@H](CO)N3CCCCN(Cc4cccnc4)C[C@H]23)cc1,-51.8,/,?,-0.8,108.2*,92.3,29.0,102.4*
C[C@@H]1CN([C@H](C)CO)C(=O)c2cc(NS(=O)(=O)c3ccc(Cl)cc3)ccc2O[C@@H](C)CCCCO[C@@H]1CN(C)S(=O)(=O)c1ccccc1,-64.4,1.5,118.1*,-3.2,104.0*,92.6,-27.2,22.0
NC(=S)c1cc(-c2ccccc2)c(C(F)(F)F)s1,/,-0.5,/,/,/,/,/,/
Cn1cnc(S(=O)(=O)N2CCCCN3[C@H](CO)[C@H](c4ccc(C#CC5CCCC5)cc4)[C@H]3C2)c1,-41.3,/,110.8*,-0.1,95.2*,27.2,30.5,105.2*
C[C@@H]1CCCCO[C@@H](CN(C)CC2CC2)[C@@H](C)CN([C@H](C)CO)C(=O)c2cc(NC(=O)Nc3ccccc3)ccc2O1,-83.9*,/,96.7*,-1.3,38.7,3.0,-1.6,7.1
O=C(O)CSc1nc2cc(N3CCOCC3)c(F)cc2[nH]1,/,0.0,/,/,/,/,/,/
COc1cc(CNCc2ccccc2)cc(I)c1OCC#N,/,-0.9,/,/,/,/,/,/
CC(=O)Nc1ccccc1NC(=O)CCN1C(=O)c2ccccc2C1=O,/,0.2,/,/,/,/,/,/
